Compound activity (PubChem BioAssay)
This is a sample that favours compounds with a hit; in the whole collection about 2.4% have one here.
NadD inh: blocks S. aureus nicotinate mononucleotide adenylyltransferase; actives 0.78% (n = 360,000); purified NadD enzyme, colorimetric absorbance read-out; inhibition, % at 20 µM; in the data active = inhibition above about 26%
STEP inh: STEP (human) phosphatase inhibition; P54829; recombinant STEP, OMFP fluorogenic substrate, fluorescence; inhibition, % at 20 µM; actives 0.25% (n = 360,000);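 active = inhibition at 20 µM, scaled per plate between control wells, above about 37%, limit read from the data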;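 note: 0% = DMSO with enzyme and substrate and 100% = substrate only without enzyme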
Target sequence (P54829 whole entry, looked up): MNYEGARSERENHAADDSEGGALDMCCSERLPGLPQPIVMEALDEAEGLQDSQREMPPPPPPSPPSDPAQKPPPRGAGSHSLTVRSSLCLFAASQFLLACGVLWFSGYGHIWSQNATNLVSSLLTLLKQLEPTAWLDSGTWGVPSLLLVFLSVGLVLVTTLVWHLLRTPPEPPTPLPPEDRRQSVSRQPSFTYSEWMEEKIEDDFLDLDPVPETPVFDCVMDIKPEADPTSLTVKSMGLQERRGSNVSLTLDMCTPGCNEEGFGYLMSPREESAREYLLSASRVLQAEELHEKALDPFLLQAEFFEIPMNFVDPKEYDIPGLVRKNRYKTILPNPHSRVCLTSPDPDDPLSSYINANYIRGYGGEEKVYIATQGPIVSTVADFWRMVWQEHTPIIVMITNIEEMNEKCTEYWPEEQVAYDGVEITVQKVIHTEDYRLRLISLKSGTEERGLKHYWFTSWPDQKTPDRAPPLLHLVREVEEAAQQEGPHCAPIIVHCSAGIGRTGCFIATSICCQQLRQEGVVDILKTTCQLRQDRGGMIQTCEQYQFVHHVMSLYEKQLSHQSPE
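System: STEP phosphatase, cell-free reaction; Buffer or medium: Bis-Tris pH 6.0 buffer with DTT, detergent; Incubation: 20 min at room temperature, dark; Measured by: fluorescence, 480/540 nm.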
DNMT1 block: DNMT1 (human) enzyme inhibition; P26358; DNMT1 molecular beacon, Hinp1I cleavage, fluorescence; inhibition (reported as % activation of signal), % at 10 µM; actives 0.83% (n = 360,000); AID 588458; in the data active = inhibition above about 50%
SUMO1 PPI mod: alters human SUMO1 binding to SIM partners; P63165; SUMO1 binding to a labelled peptide, TR-FRET, 1 h; inhibition, % at 20 µM; actives 0.33% (n = 360,000); AID 602429; in the data active = inhibition above about 37%
Scp1 inh: inhibitors of human Scp-1 phosphatase. Q9GZU7. Recombinant Scp1, phosphopeptide, malachite green phosphate absorbance. inhibition, % at 20 µM. actives 0.88% (n = 340,000);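 active = inhibition above about 50% at 20 µM, limit read from the data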;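 note: plate controls were DMSO wells with enzyme for no effect and wells lacking enzyme for full effect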
Target sequence (Q9GZU7 76-261 limits assumed): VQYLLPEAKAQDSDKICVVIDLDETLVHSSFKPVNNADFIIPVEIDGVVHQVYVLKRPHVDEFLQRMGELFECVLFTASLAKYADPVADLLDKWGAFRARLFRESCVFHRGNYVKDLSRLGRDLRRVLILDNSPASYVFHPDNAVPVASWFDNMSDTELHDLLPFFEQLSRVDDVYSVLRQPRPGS
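Assay system: SCP-1 catalytic fragment, aa 76-261 | Buffer or medium: Tris acetate buffer pH 5.5 with MgCl2 and Tween-20 | Compound: One concentration, 20 µM, with 1.0% DMSO | Also added: Phospho 17-mer peptide substrate | Signal: Absorbance at 630 nm | Incubation: 45 min enzyme reaction at room temperature | Measure: % inhibition of SCP-1 phosphate liberation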
LMPTP inh: blocks human LMPTP phosphatase; actives 0.22% (n = 360,000); recombinant LMPTP-A, OMFP fluorogenic substrate, fluorescence intensity; P24666; inhibition, % at 20 µM;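 active = compounds that cut the enzyme signal by at least half of the control window in the single-dose screen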;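 note: plate controls were DMSO wells with enzyme plus substrate for no effect and substrate without enzyme for full effect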
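test system = LMPTP-A | amount = 0.625 nM LMPTP-A final | reagent = fluorogenic phosphatase substrate OMFP at 400 µM final | incubation = 50 min at room temperature | benchmarks = no-enzyme low control, uninhibited high control | medium = Bis-Tris pH 6.0, DTT, detergent | signal = fluorescence intensity of OMFP turnover product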
Beacon interf DR: beacon fluorescence artifact, dose response counter-screen | IC50, µM | molecular beacon fluorescence, spectral interference counter-screen | 200 tested, under 10 active | shares compounds with DNMT1 block; call rule not given here
DNMT1 confirm: DNMT1 inhibition confirmation, single concentration; shares compounds with DNMT1 block; DNMT1 molecular beacon HinP1I cleavage, fluorescence; inhibition, % at 10 µM; actives 8% (n = 2,300); AID 602385;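 active = average inhibition of at least 30% in the single-concentration confirmation test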
DNMT1 interf: counter-screen for DNMT1 inhibitors: spectral interference. DNMT1 molecular beacon spectral interference counterscreen, fluorescence 485/520. shares compounds with DNMT1 block. actives 1% (n = 2,300). activation (fluorescence interference), % at 10 µM;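 active = activation of at least 30% at 10 µM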;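 note: DNMT1 catalytic domain with a HinP1I cleavage step and a FAM/dabcyl DNA beacon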
* marks the source's active call; other numbers are inactive results; / = not tested or not shown.

SMILES | NadD inh | STEP inh | DNMT1 block | SUMO1 PPI mod | Scp1 inh | LMPTP inh | DNMT1 confirm | DNMT1 interf | others
Cc1n[nH]c(=O)nc1N/N=C/c1ccc(O)c([N+](=O)[O-])c1 | -1.3 | 1.9 | 72.9* | -19.4 | 7.1 | -10.0 | 0.0 | 1.4
O=C(Cc1ccc(S(=O)(=O)N2CCOCC2)s1)Nc1ccc(N2CCOCC2)cc1 | -5.2 | 2.7 | 1.9 | -11.5 | 4.3 | 1.9 | / | /
Cc1[nH]n(C)c(=O)c1[N+](=O)[O-] | -5.0 | -1.5 | 55.6* | 0.7 | 2.5 | -0.9 | 1.8 | 2.8
Cc1sc2ncnc(NC(C)C(=O)O)c2c1C (stereo unspecified) | -1.6 | -2.4 | 54.8* | 0.6 | 1.2 | 0.4 | 1.3 | -2.7
COc1ccc(/C=N/Nc2cc(N(C)C)nc(N(C)C)n2)cc1 | 0.4 | 4.7 | 51.5* | -6.3 | -2.0 | 6.4 | -3.5 | -10.7
COc1ccc2nc3ccccc3nc2c1NC(=O)c1ccc(Cl)cc1Cl | -8.4 | -49.5 | 56.6* | -7.9 | -4.1 | -4.0 | 28.5 | 37.5*
COCc1nnc(NC(=O)c2ccc(S(=O)(=O)N3CCCc4ccccc43)cc2)o1 | 11.4 | 1.1 | -2.1 | 6.0 | -5.0 | -0.7 | / | /
N=C1C(c2nc3ccccc3s2)=C(O)CN1c1ccccc1 | -2.2 | -4.1 | 0.2 | 6.5 | -5.6 | -0.1 | / | /
CCC(C)Oc1ccc(/C=C/c2[nH]c(=O)[nH]c(=O)c2[N+](=O)[O-])cc1OC (stereo unspecified) | 5.2 | -1.6 | 2.8 | -1.0 | -1.9 | -1.0 | / | /
CCc1ccc2c(c1)c1nc(C)sc1n2CC | -0.6 | 5.0 | 51.2* | 35.8 | -4.3 | 3.2 | 2.8 | 3.2
Nc1nc(-c2ccco2)c(-c2ccco2)s1 | 15.7 | 0.1 | 51.2* | 32.1 | 0.0 | 25.4 | 3.0 | 28.9
O=C(Cn1cc(Cl)c([N+](=O)[O-])n1)NCCC1=CCCCC1 | 3.0 | 0.7 | -0.3 | -16.3 | -7.4 | -0.9 | / | /
CCc1ccc(C(=O)COC(=O)c2cc([N+](=O)[O-])ccc2NCCO)cc1 | -9.8 | 3.2 | 90.4* | -16.2 | -9.0 | 1.0 | 4.8 | 7.0
COc1cccc(NC(=S)NCCC(c2ccccc2)c2ccccc2)c1 | -8.0 | 0.8 | 55.5* | 0.9 | -7.5 | 4.8 | 9.3 | 9.4
CC(OC(=O)c1cc2sccc2n1C)C(=O)NCC1CCCO1 (stereo unspecified) | 3.9 | -0.3 | 4.1 | 1.4 | 1.8 | -2.2 | / | /
COc1ccc(S(=O)(=O)/N=C2/NC(=O)/C(=C/c3ccco3)S2)cc1 | 8.3 | 3.7 | 64.2* | 25.0 | 19.6 | 0.6 | 0.0 | -1.1
O=C1c2ccccc2-c2c1c1ccccc1c(=O)n2-c1ccccc1 | -0.2 | -0.2 | 49.9 | -2.5 | -16.2 | 0.2 | 1.7 | 4.4
COc1cccc(/C=C2/SC(=S)N(CC(=O)NNC(=O)c3ccccc3O)C2=O)c1 | 7.3 | 4.9 | -3.9 | 6.5 | -7.7 | 2.3 | / | /
CC1(C)CC2(CCCN(CC(O)(c3ccccc3)c3ccccc3)C2)CCO1 (stereo unspecified) | -4.1 | 0.8 | 93.6* | 1.9 | -5.8 | 0.5 | 3.5 | 2.9
Cc1cccc(/C=C/C(=O)c2cc(Br)ccc(=O)c2O)c1 | 29.5 | 9.5 | 92.7* | 12.7 | -3.4 | 32.4 | 10.0 | 4.2
CCn1ccnc1CN(C)Cc1cn(-c2ccc(C)cc2)nc1-c1ccc(F)cc1 | -6.0 | 2.6 | 59.9* | -1.3 | -3.9 | 1.6 | 1.7 | 5.7
CCc1ccccc1NC(=O)CCS(=O)(=O)c1ccc2c(c1)CCCN2C(C)=O | -3.7 | 1.3 | 4.7 | 5.8 | -1.4 | -0.4 | / | /
Cc1cc(NC(=O)CSc2cn(CCNC(=O)c3ccccc3)c3ccccc23)no1 | -4.6 | 5.5 | 71.8* | 6.9 | 39.1 | 4.3 | 7.2 | -0.2
CC(=O)Nc1c(C(=O)c2ccc(F)cc2)oc2ccccc12 | -2.7 | 1.1 | 2.5 | -2.8 | -8.0 | 0.3 | / | /
Cc1cc(NC(=O)c2cc(-c3ccccn3)nc3c(Cl)cccc23)no1 | 0.8 | 1.0 | 58.2* | 2.0 | 45.1 | 3.6 | 0.4 | 0.3
SMILES | NadD inh | STEP inh | DNMT1 block | SUMO1 PPI mod | Scp1 inh | LMPTP inh | DNMT1 confirm | DNMT1 interf | others
O=C(CSc1nnc(Nc2ccccc2)s1)NCc1ccco1 | -2.3 | -15.1 | 5.2 | 1.6 | -3.3 | -0.8 | / | /
O=C(CCCN1C(=O)/C(=C\c2ccccc2)SC1=S)Nc1cccc(C(=O)O)c1 | 2.7 | -1.0 | 1.2 | -24.0 | -7.1 | 1.4 | / | /
Cc1ccc(-c2nn(CC(=O)NCc3cc(-c4nn(C)c(=O)c5ccccc45)ccc3C)c(=O)c3ccccc23)cc1 | 6.7 | 6.8 | 57.3* | 0.1 | 3.5 | 22.3 | 0.5 | -4.8
Cn1c(-c2ccccc2)cc(=O)n1-c1ccccc1 | -1.5 | 1.2 | 70.0* | 4.1 | -5.0 | 0.4 | 7.3 | 5.5
Cn1cc(/C=C/c2cc[n+](C)cc2)c2cc(F)ccc21 | 14.7 | -14.5 | 60.3* | -85.0 | 36.7 | -0.7 | 55.6* | 52.6*
CNc1ccc([N+](=O)[O-])cc1-c1nc2ccccc2[nH]c1=O | 4.2 | 4.1 | 51.1* | 6.1 | 14.8 | 3.7 | 0.8 | -5.1
COc1cc(/C=C(\C#N)C(=O)NCC2CCCO2)cc(OC)c1OC (stereo unspecified) | -3.2 | 1.7 | 56.6* | -6.7 | -2.7 | 3.4 | 2.7 | 3.8
O=C(Cn1c(=O)[nH]c2ccccc2c1=O)N1CCN(c2cccc(Cl)c2)CC1 | -0.5 | -1.3 | -2.0 | 0.9 | 2.0 | 1.0 | / | /
COc1ccc(Cc2c(-c3ccc(F)cc3)nc3cc(C)c(Br)c(C)n23)c(C)c1 | 9.3 | / | / | -2.2 | / | 4.3 | / | /
CN(Cc1ccccc1)c1ccc(C(CC(N)=O)NC(=O)Cc2ccc(Br)cc2)cc1[N+](=O)[O-] (stereo unspecified) | -3.3 | 3.6 | 80.2* | 4.3 | -5.9 | 2.5 | -3.9 | -4.1
Cc1nnc(SCC2=C(C(=O)O)N3C(=O)C(NC(=O)Cc4ccccc4)C3SC2)s1 (stereo unspecified) | -0.4 | 9.5 | 11.3 | 9.2 | 46.7 | 0.4 | / | /
